# Assays:
# Human rhinovirus sp. = assay: Antirhinovirus activity in HRVM infected in H1-HeLa cells assessed as inhibition of virus-induced cytopathic effect after 3 days by Cell-Titer Glo viability assay; type: functional, organism-based; settings: 72 h
# Outline: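 H1-HeLa cells in RPMI with 10% heat-inactivated FBS and antibiotics, premixed in batch with HRV1A, HRV14 and HRV16, each at 4× TCID90. Replicate 3-fold serial dilutions in DMSO transferred acoustically (384-well). Incubated three days at 33 °C. Cytopathic effect read as viability by CellTiter-Glo.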
# Coxsackievirus B3 [1] = assay: Anticoxsackie activity in CVB3 strain Nancy infected in human HeLa cells assessed as inhibition of virus-induced cytopathic effect after 4 hrs by XTT assay; type: functional, cell-based; settings: Enterovirus B, 3 days, in the assay text read “after 3 days” for “after 4 hrs”
# Outline: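 HeLa cells seeded a day ahead (30000/well) in DMEM with L-glutamine, 2% FBS, penicillin/streptomycin. 3-fold serial compound dilutions in triplicate, 1 h preincubation, then CVB3 added at MOI 0.005 IU/cell. Incubated 3 days at 37 °C, 5% CO2. Viability by XTT over 4 h, absorbance of formazan read. EC50 by nonlinear regression of % viability vs log10 concentration.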
# Hepatitis C virus [2] = assay: Antiviral activity in HCV 2a JFH1 infected in HUH 7-lunet cells after 3 days by Dual-Glo luciferase assay; type: functional, cell-based, Hepacivirus hominis; settings: subtype 2a JFH1, Huh-7, 72 h
# Outline: (§1)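 Multiplex replicon assay in HUH 7-lunet cells carrying a genotype 1b replicon (I389luc-ubi-neo/NS3-3′/ET) or a 2a JFH-1 replicon (2aLucNeo-25). Cells kept in DMEM with GlutaMAX, 10% non-heat-inactivated FBS, 1 mg/mL G-418 and nonessential amino acids. 1600 cells/well (384-well) given serial dilutions. After three days, Renilla luciferase read by Dual-Glo.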
# Hepatitis C virus [3] = assay: Antiviral activity in HCV 1b infected in HUH 7-lunet cells after 3 days by Dual-Glo luciferase assay; type: functional, cell-based, Hepacivirus hominis; settings: genotype 1b, Huh-7, 72 h; outline: as §1
# [4] = Inhibition of PI4K3beta (unknown origin) assessed as hydrolysis of ATP for 60 mins by ADP-Glo kinase assay; design: species or system Homo sapiens
# Outline: (§2)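 ADP-Glo lipid kinase assay, 5 μL. Final enzyme: PI4K IIIβ 4 ng/μL, IIIα 2 ng/μL, IIα 2 ng/μL. Substrate PI/PS 50 μM, ATP 100 μM final. Inhibitors from 10 mM DMSO stocks. Run 60 min at 25 °C, ADP by luminescence.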
# [5] = molecular target: Phosphatidylinositol 4-kinase type 2-alpha (Homo sapiens, UniProt Q9BTU6); assay: Inhibition of PI4K2alpha (unknown origin) assessed as hydrolysis of ATP for 60 mins by ADP-Glo kinase assay; outline: as §2
# Sequence of Phosphatidylinositol 4-kinase type 2-alpha (Q9BTU6 whole entry): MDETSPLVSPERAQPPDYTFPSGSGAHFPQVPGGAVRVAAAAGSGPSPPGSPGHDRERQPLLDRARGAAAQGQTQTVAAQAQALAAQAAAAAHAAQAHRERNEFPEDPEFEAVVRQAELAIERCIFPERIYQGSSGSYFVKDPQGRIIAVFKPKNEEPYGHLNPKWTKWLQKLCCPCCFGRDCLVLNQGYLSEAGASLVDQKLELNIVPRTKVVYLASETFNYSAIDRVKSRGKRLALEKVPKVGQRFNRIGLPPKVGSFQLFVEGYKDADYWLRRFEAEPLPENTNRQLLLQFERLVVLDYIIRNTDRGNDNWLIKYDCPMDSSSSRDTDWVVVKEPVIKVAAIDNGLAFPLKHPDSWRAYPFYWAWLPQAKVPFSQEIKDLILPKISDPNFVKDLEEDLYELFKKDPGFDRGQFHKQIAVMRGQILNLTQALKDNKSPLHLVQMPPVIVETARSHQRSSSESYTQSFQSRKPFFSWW
# [6] = Cytotoxicity against human HeLa cells; type: cell-based
# [7] = Inhibition of PI4K3alpha (unknown origin) assessed as hydrolysis of ATP for 60 mins by ADP-Glo kinase assay; design: species or system Homo sapiens; outline: as §2
# Coxsackievirus B3 [8] = assay: Anticoxsackie activity in CVB3 strain Nancy infected in human HeLa cells assessed as inhibition of virus-induced cytopathic effect after 3 days by XTT assay; settings: Enterovirus B
EC50 (Hepatitis C virus [2]),EC50 (Hepatitis C virus [3]),IC50 [4],IC50 [5],IC50 [7],EC50 (Coxsackievirus B3 [8]),SMILES,EC50 (Human rhinovirus sp.),EC50 (Coxsackievirus B3 [1]),CC50 [6]
> 44 µM,1030 nM,,,,,COc1ccc(-c2c(C)nn3c(NCCN4CCOCC4)cc(C)nc23)cc1OC,2500 nM,3380 nM,
> 44 µM,1030 nM,70 nM,> 100 µM,59.5 µM,,COc1ccc(-c2c(C)nn3c(NCCNC(C)=O)cc(C)nc23)cc1OC,2900 nM,1230 nM,> 50 µM
> 44 µM,1210 nM,120 nM,> 100 µM,62.1 µM,,COc1ccc(-c2c(C)nn3c(NCCNC(=O)C(C)C)cc(C)nc23)cc1OC,1620 nM,11000 nM,> 50 µM
42.5 µM,910 nM,120 nM,> 100 µM,29.3 µM,1430 nM,COc1ccc(-c2c(C)nn3c(NCCNS(C)(=O)=O)cc(C)nc23)cc1OC,3000 nM,,> 50 µM
> 44 µM,960 nM,67 nM,> 100 µM,29.5 µM,,COc1ccc(-c2c(C)nn3c(NCCOC(C)=O)cc(C)nc23)cc1OC,1380 nM,860 nM,> 50 µM
17.9 µM,370 nM,93 nM,> 100 µM,27.5 µM,,COc1ccc(-c2c(C)nc3c(NCCN4CCOCC4)ccnn23)cc1OC,880 nM,500 nM,> 50 µM
31.8 µM,290 nM,,> 100 µM,82.7 µM,,COc1ccc(-c2c(C)nc3c(NCCNC(C)=O)cc(Cl)nn23)cc1OC,1090 nM,750 nM,> 50 µM
13.6 µM,5300 nM,89 nM,> 100 µM,> 100 µM,,CC(=O)NCCNc1cc(Cl)nn2c(-c3ccc(F)c(C=O)c3)c(C)nc12,24300 nM,> 50000 nM,> 50 µM
27.9 µM,360 nM,92 nM,> 100 µM,33.7 µM,,COc1ccc(-c2c(C)nc3c(NCCNC(C)=O)ccnn23)cc1OC,2900 nM,280 nM,> 50 µM
26.5 µM,210 nM,83 nM,> 100 µM,> 100 µM,,COc1ccc(-c2c(C)nc3c(N)cc(Cl)nn23)cc1OC,890 nM,23 nM,1.75 µM

SMILES,EC50 (Hepatitis C virus [2]),EC50 (Hepatitis C virus [3]),IC50 [4],IC50 [5],IC50 [7],EC50 (Coxsackievirus B3 [8]),EC50 (Human rhinovirus sp.),EC50 (Coxsackievirus B3 [1]),CC50 [6]
C[C@@]1(O)[C@H](O)[C@@H](CO)O[C@H]1n1ccc2c(N)ncnc21 [BETA-2'-C-METHYL-7-DEAZA-ADENOSINE],0.21 µM,210 nM,,,,,5100 nM,,> 50 µM
